The format of data set [1] is in vivo, Balb/c nude mice harboring LoVo xenografts. Conditions: for AUC0–∞ ratio Multiple/Single in tumors: 8-day vs single SMI 10 mL/kg/day i.p.
Data set [2] is classed as in vivo, Balb/c nude mice harboring LoVo xenografts. The note with it: for Cmax / Tmax: Balb/c nude, mouse, plasma, ip; for AUC0–∞ in plasma relative to those of Re, Rg1, Rg3 and Ro: after single or multiple SMI administration. A digest of the protocol:
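Male LoVo-xenograft nude mice (6 weeks old) received 10 mL/kg i.p., either once or daily for 8 days. Blood (~0.1 mL) was drawn from the oculi chorioideae vein into heparin tubes between 5 min and 96 h after the last dose, 5 mice per time point. Plasma was spun at 8000 rpm for 5 min and extracted with methanol. AUC0–∞ and the multiple/single ratio were derived.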

Data set [3] has as its system LoVo colon cancer xenograft. The data set is described as follows: Xenograft tumor growth, SMI combined with 5FU, 14-day treatment. It counts as in vivo, Balb/c nude mice. The note with it: compared to vehicle treated group; SMI 10 mL/kg/day, 5FU 15 mg/kg/3 days i.p., 14 days.
The nature of data set [4]: Mice body weight in the 5FU combination study. The note with it: 5FU 15 mg/kg/3 days i.p.; 17-day treatment. It counts as in vivo, Balb/c mice harboring LoVo xenografts. Summed up:
(§1)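 LoVo-xenograft mice with all tumors above 50 mm3 were dosed i.p. for 20 days: 10 mL/kg/day, 5 mg/kg/day, and/or 5FU 15 mg/kg every 3 days. Body weight and tumor axes were recorded daily; tumor volume = 1/2 × a × b². Tumors were resected after treatment. Weight change was read after 17 days; mean ± SEM.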

A further data set relates to LoVo xenografts. In words: Xenograft tumor growth, SMI or Rd combined with 5FU, 20-day treatment. It counts as in vivo, Balb/c mice. The note with it: compared to vehicle + saline; SMI 10 mL/kg/day, Rd 5 mg/kg/day, 5FU 15 mg/kg/3 days i.p., 20 days. A digest of the protocol:
as §1

Data set [5] is classed as in vivo, mice harboring xenograft tumors. Conditions: after intraperitoneal injection of Rb1, Rc, or Rd; data not shown.
In the next data set the test system is VEGF. The data set is described as follows: ELISA of VEGF secretion in tumors. Format: in vivo, Balb/c mice harboring LoVo xenografts. Conditions: 15 days i.p.; SMI, Rd-H 5 mg/kg, Rb1, Rg1; vs vehicle. Summed up: (§2)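 Mice received test compound i.p. for 15 days. Tumors were harvested 20 min after the final dose and homogenized in RIPA buffer. VEGF and FGF were quantified by ELISA kit and normalized to protein content measured by BCA assay. Compared with vehicle.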
A general note: An ELISA detects its analyte on a solid surface through an enzyme-linked reagent.

In another data set the test system is FGF. The data set is described as follows: ELISA of FGF secretion in tumors. Conditions: 15 days i.p.; SMI, Rd-H 5 mg/kg, Rb1, Rg1; vs vehicle. It counts as in vivo, Balb/c mice harboring LoVo xenografts. Summed up: as §2
Data set [6] can be described thus: Constituent ratio of ginsenosides in SMI, plasma, tumor and endothelial cells. Format: in vivo, Balb/c nude mice harboring LoVo xenografts. The note with it: 20 min after 15-day SMI treatment. Summed up: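 Tissues were sampled 20 min after the last dose of a 15-day i.p. course. Tumors were digested 1 h in DMEM with collagenase I (2 mg/mL) and DNase I (0.1 mg/mL), then strained through 40 μm mesh. CD31+ cells were enriched with PE anti-mouse CD31 and anti-PE magnetic particles, with purity checked by CD45/viability flow cytometry; n = 3. Each ratio = concentration of the constituent / summed eight ginsenosides.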

Where [7] appears, read: after eight days of SMI 10 mL/kg/day i.p.
Where [8] appears, read: single dose of SMI 10 mL/kg i.p.

Where two headings read alike, the source gives them in different places.

Broadly, the Cmax is the maximum level reached in the sampled fluid or tissue. By Tmax is commonly meant the time from dosing to the highest level. Consider `CC(C)=CCC[C@](C)(O[C@@H]1O[C@H](CO[C@@H]2O[C@@H](CO)[C@H](O)[C@H]2O)[C@@H](O)[C@H](O)[C@H]1O)[C@H]1CC[C@]2(C)[C@@H]1[C@H](O)C[C@@H]1[C@@]3(C)CC[C@H](O[C@@H]4O[C@H](CO)[C@@H](O)[C@H](O)[C@H]4O[C@@H]4O[C@H](CO)[C@@H](O)[C@H](O)[C@H]4O)C(C)(C)[C@@H]3CC[C@]12C` [Rc], for which, in [1], the “AUC0–∞ ratio Multiple/Single in tumors” value is 5.67. For the same compound, in [2] (10 mL/kg), the Cmax was 7800 ng/mL and the Tmax is 240 min. In data set [2] (10 mL/kg/day), the Cmax was determined as 16900 ng/mL and the Tmax turned out to be 120 min. Further, in data set [2], the “AUC0–∞ in plasma relative to those of Re, Rg1, Rg3 and Ro” value was “more than 20 times”.
As for `CC1(C)CC[C@]2(C(=O)O[C@@H]3O[C@H](CO)[C@@H](O)[C@H](O)[C@H]3O)CC[C@]3(C)C(=CC[C@@H]4[C@@]5(C)CC[C@H](O[C@@H]6O[C@H](C(=O)O)[C@@H](O)[C@H](O)[C@H]6O[C@@H]6O[C@H](CO)[C@@H](O)[C@H](O)[C@H]6O)C(C)(C)[C@@H]5CC[C@]43C)[C@@H]2C1` [Ro, ginsenoside Ro], the “AUC0–∞ ratio Multiple/Single in tumors” value in data set [1] is reported as 0.92. For the same compound, in data set [2] (setting [7]), the Cmax in plasma is 3700 ng/mL and the “Time of maximum concentration in plasma” value is listed as 20 min. For the same compound, in data set [2] (setting [8]), the Cmax in plasma came to 3900 ng/mL and the “Time of maximum concentration in plasma” value is 60 min.
As for `O=c1[nH]cc(F)c(=O)[nH]1` [5FU, 5-fluorouracil], the “Suppression of tumor growth” value is listed as 49.0% in data set [3] and 17% in the data set on LoVo xenografts. Also, the “Suppression of the increase of mice body weight” value in data set [4] worked out at 65%.
As for `CC(C)=CCC[C@](C)(O[C@@H]1O[C@H](CO)[C@@H](O)[C@H](O)[C@H]1O)[C@H]1CC[C@]2(C)[C@@H]1[C@H](O)C[C@@H]1[C@@]3(C)CC[C@H](O)C(C)(C)[C@@H]3CC[C@]12C` [CK, compound K], the “Detection in plasma or tumor tissues” value in data set [5] is recorded as “neither Rg3 nor CK could be detected”.
As for `CC(C)=CCC[C@](C)(O[C@@H]1O[C@H](CO[C@@H]2O[C@H](CO)[C@@H](O)[C@H](O)[C@H]2O)[C@@H](O)[C@H](O)[C@H]1O)[C@H]1CC[C@]2(C)[C@@H]1[C@H](O)C[C@@H]1[C@@]3(C)CC[C@H](O[C@@H]4O[C@H](CO)[C@@H](O)[C@H](O)[C@H]4O[C@@H]4O[C@H](CO)[C@@H](O)[C@H](O)[C@H]4O)C(C)(C)[C@@H]3CC[C@]12C` [Rb1, ginsenoside Rb1], the “AUC0–∞ ratio Multiple/Single in tumors” value in [1] turned out to be 1.64. Besides, in data set [2] (10 mL/kg), the Cmax was 20600 ng/mL and the Tmax was found to be 60 min. Also, in data set [2] (10 mL/kg/day), the peak level (Cmax) was 49400 ng/mL and the Tmax came out at 120 min. For the same compound, in data set [2], the “AUC0–∞ in plasma relative to those of Re, Rg1, Rg3 and Ro” value is recorded as “more than 20 times”. For the same compound, in the data set with VEGF, the “Reduction of the secretion of VEGF in tumors” value stood at 15%. Also, the “Suppression of the secretion of FGF in tumors” value with FGF worked out at 99%. Moreover, in data set [6], the “Constituent ratio in TECs” value came to 14.9%, the “Constituent ratio in plasma” value worked out at 34.5% and the “Constituent ratio in tumor tissues” value stood at 21.9%.
For the compound `CC(C)=CCC[C@](C)(O[C@@H]1O[C@H](CO)[C@@H](O)[C@H](O)[C@H]1O)[C@H]1CC[C@]2(C)[C@@H]1[C@H](O)C[C@@H]1[C@@]3(C)CC[C@H](O)C(C)(C)[C@@H]3[C@@H](O[C@@H]3O[C@H](CO)[C@@H](O)[C@H](O)[C@H]3O[C@@H]3O[C@@H](C)[C@H](O)[C@@H](O)[C@H]3O)C[C@]12C` [Re], the Cmax in data set [2] (10 mL/kg) came out at 1600 ng/mL; in data set [2] (10 mL/kg/day), 1300 ng/mL. Besides, the Tmax in data set [2] (10 mL/kg) and in [2] (10 mL/kg/day) was 10 min each time.
Consider `CC(C)=CCC[C@](C)(O[C@@H]1O[C@H](CO)[C@@H](O)[C@H](O)[C@H]1O)[C@H]1CC[C@]2(C)[C@@H]1[C@H](O)C[C@@H]1[C@@]3(C)CC[C@H](O)C(C)(C)[C@@H]3[C@@H](O[C@@H]3O[C@H](CO)[C@@H](O)[C@H](O)[C@H]3O)C[C@]12C` [Rg1], for which the Cmax in data set [2] (10 mL/kg) was determined as 2000 ng/mL; in [2] (10 mL/kg/day) it was 2100 ng/mL. The Tmax in [2] (10 mL/kg) and in data set [2] (10 mL/kg/day) was 10 min in each case. The “Reduction of the secretion of VEGF in tumors” value with VEGF was determined as 1%. For the same compound, the “Suppression of the secretion of FGF in tumors” value with FGF is 97%.
With `CC(C)=CCC[C@](C)(O)[C@H]1CC[C@]2(C)[C@@H]1[C@H](O)C[C@@H]1[C@@]3(C)CC[C@H](O[C@@H]4O[C@H](CO)[C@@H](O)[C@H](O)[C@H]4O[C@@H]4O[C@H](CO)[C@@H](O)[C@H](O)[C@H]4O)C(C)(C)[C@@H]3CC[C@]12C` [Rg3], the “Detection in tumors over time” value in data set [1] (20 min, 2, 12, 24, 96 h after single or multiple SMI administration) was “could not be identified at any time”. Besides, the Cmax in plasma came out at 300 ng/mL in [2] (setting [7]) and 100 ng/mL in data set [2] (setting [8]). Moreover, the entries for the “Time of maximum concentration in plasma” value in data set [2] (setting [7]) and in data set [2] (setting [8]) were 20 min and 60 min, respectively. Also, the “Detection in plasma or tumor tissues” value in data set [5] is given as “neither Rg3 nor CK could be detected”.

Values taken from publication PMC7564034 (Acta Pharmaceutica Sinica. B, 2019).
